The values that follow come from ChEMBL document CHEMBL2417386, “Novel conjugated quinoline-indoles compromise Plasmodium falciparum mitochondrial function and show promising antimalarial activity” (J Med Chem, 2013).

For series [1], the system named is Plasmodium falciparum. In words: Antimalarial activity against mid to late trophozoite stage of Plasmodium falciparum 3D7 infected in RBC assessed as abnormal mitochondria at 3 uM after 0.5 hrs by MitoTracker Red CMXRos-based fluorescence microscopic analysis relative to untreated control. The format is functional.
Series [2] has as its system Plasmodium falciparum. In words: Gametocytocidal activity against synchronous stage 4 to 5 of transgenic Plasmodium falciparum NF54 gametocyte harboring pfs16 promoter assessed as parasite viability after 72 hrs by MitoTracker Red CMXRos-based assay. In kind it is functional, organism-based. Conditions: NF54, 72 h.
The nature of series [3]: Inhibition of beta-hematin formation after 24 hrs by spectrophotometric analysis in presence of nonidet P40. In kind it is functional.
For series [4], the system named is Plasmodium falciparum. The series is described as follows: Gametocytocidal activity against synchronous stage 1 to 3 of transgenic Plasmodium falciparum NF54 gametocyte harboring pfs16 promoter assessed as parasite viability after 72 hrs by luciferase reporter gene assay. The format is functional, organism-based. Conditions: NF54, 72 h.
The subject of series [5] is Plasmodium falciparum. The series is described as follows: Antimalarial activity against Plasmodium falciparum 3D7 infected in RBC assessed as growth inhibition after 48 hrs by SYBR Green-I fluorescence assay. In kind it is functional, organism-based. Conditions: 3D7, 48 h. An outline of the steps:
(§1)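 Parasite-infected red cells exposed to compound for 48 h; growth read by SYBR Green-I fluorescence; IC50 derived. Where a ± is given, it is the standard deviation of three individual experiments.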

For series [6], the system named is Plasmodium falciparum. The series is described as follows: Antimalarial activity against mid to late trophozoite stage of Plasmodium falciparum 3D7 infected in RBC assessed as nonviable parasite at 3 uM after 0.5 hrs by SYTO 61 staining-based flow cytometric analysis relative to untreated control. In kind it is functional. A general note: A flow cytometer gives signals particle by particle.

A short description of series [7]: Selectivity index, ratio of IC50 for HEK293 cells to IC50 for Plasmodium falciparum 3D7 after 72 hrs. The format is toxicity, cell-based. To be noted: human, read-out: Ratio IC50. An outline of the steps: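 Parasite (3D7) viability assay and HEK293 viability assay, each with a 72 h exposure. Index taken as the ratio of the IC50 values, HEK293 over 3D7.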
Series [8] concerns Plasmodium falciparum. In words: Antimalarial activity against mid to late trophozoite stage of Plasmodium falciparum 3D7 infected in RBC assessed as abnormal mitochondria at 15 uM after 0.5 hrs by MitoTracker Red CMXRos-based fluorescence microscopic analysis relative to untreated control. The format is functional.
In series [9] the test system is Plasmodium falciparum. In words: Antimalarial activity against mid to late trophozoite stage of Plasmodium falciparum 3D7 infected in RBC assessed as nonviable parasite at 0.6 uM after 0.5 hrs by SYTO 61 staining-based flow cytometric analysis relative to untreated control. The format is functional.
The subject of series [10] is Plasmodium falciparum. In words: Antimalarial activity against Plasmodium falciparum K1 infected in RBC assessed as growth inhibition after 48 hrs by SYBR Green-I fluorescence assay. The format is functional, organism-based. Conditions: K1, 48 h. An outline of the steps: as §1
Series [11] relates to Plasmodium falciparum. The series is described as follows: Antimalarial activity against mid to late trophozoite stage of Plasmodium falciparum 3D7 infected in RBC assessed as nonviable parasite at 15 uM after 0.5 hrs by SYTO 61 staining-based flow cytometric analysis relative to untreated control. The format is functional.
Series [12] can be described thus: Dissociation constant, pKa of the compound at 50 uM by spectrophotometric analysis. The format is physicochemical.
The subject of series [13] is Plasmodium falciparum. In words: Antimalarial activity against mid to late trophozoite stage of Plasmodium falciparum 3D7 infected in RBC assessed as abnormal mitochondria at 0.6 uM after 0.5 hrs by MitoTracker Red CMXRos-based fluorescence microscopic analysis relative to untreated control. The format is functional.
In series [14] the test system is Plasmodium falciparum. The series is described as follows: Gametocytocidal activity against synchronous stage 4 to 5 of transgenic Plasmodium falciparum NF54 gametocyte harboring pfs16 promoter assessed as inhibition of parasite viability at 60 uM after 72 hrs by MitoTracker Red CMXRos-based assay relative to control. The format is functional. Conditions: NF54, 72 h.

In series [15] the test system is Plasmodium falciparum. In words: Antimalarial activity against mid to late trophozoite stage of Plasmodium falciparum 3D7 infected in RBC assessed as nonviable parasite at 1000 uM after 0.5 hrs by SYTO 61 staining-based flow cytometric analysis relative to untreated control. In kind it is functional.
In series [16] the test system is Plasmodium falciparum. The series is described as follows: Antimalarial activity against mid to late trophozoite stage of Plasmodium falciparum 3D7 infected in RBC assessed as abnormal mitochondria at 200 uM after 0.5 hrs by MitoTracker Red CMXRos-based fluorescence microscopic analysis relative to untreated control. The format is functional.
The test system of series [17] is Plasmodium falciparum. The series is described as follows: Antimalarial activity against mid to late trophozoite stage of Plasmodium falciparum 3D7 infected in RBC assessed as abnormal mitochondria at 1000 uM after 0.5 hrs by MitoTracker Red CMXRos-based fluorescence microscopic analysis relative to untreated control. The format is functional.
In series [18] the test system is Plasmodium falciparum. In words: Antimalarial activity against mid to late trophozoite stage of Plasmodium falciparum 3D7 infected in RBC assessed as abnormal mitochondria at 40 uM after 0.5 hrs by MitoTracker Red CMXRos-based fluorescence microscopic analysis relative to untreated control. In kind it is functional.
Series [19] relates to Plasmodium falciparum. The series is described as follows: Antimalarial activity against mid to late trophozoite stage of Plasmodium falciparum 3D7 infected in RBC assessed as abnormal mitochondria at 0.005 uM after 0.5 hrs by MitoTracker Red CMXRos-based fluorescence microscopic analysis relative to untreated control. The format is functional.
In series [20] the test system is Plasmodium falciparum. The series is described as follows: Antimalarial activity against mid to late trophozoite stage of Plasmodium falciparum 3D7 infected in RBC assessed as nonviable parasite at 0.005 uM after 0.5 hrs by SYTO 61 staining-based flow cytometric analysis relative to untreated control. The format is functional.
Series [21] deals with Plasmodium falciparum. In words: Antimalarial activity against mid to late trophozoite stage of Plasmodium falciparum 3D7 infected in RBC assessed as nonviable parasite at 200 uM after 0.5 hrs by SYTO 61 staining-based flow cytometric analysis relative to untreated control. In kind it is functional.
Series [22] relates to Plasmodium falciparum. In words: Antimalarial activity against mid to late trophozoite stage of Plasmodium falciparum 3D7 infected in RBC assessed as nonviable parasite at 40 uM after 0.5 hrs by SYTO 61 staining-based flow cytometric analysis relative to untreated control. The format is functional.

Take `Nc1cc(/C=C/c2c[nH]c3ccccc23)nc2ccccc12`: the Activity with Plasmodium falciparum [1] is reported as 66%; with Plasmodium falciparum [6], 77%; in the series with Plasmodium falciparum [8], 93%; in the series on Plasmodium falciparum [9], 46%; in the series on Plasmodium falciparum [11] it was 88%; with Plasmodium falciparum [13], 27%. Also, the IC50 is 1400 nM in the series with Plasmodium falciparum [2]; over 4000 µM in series [3]; 370 nM in the series on Plasmodium falciparum [4]; 200 nM in the series with Plasmodium falciparum [5]; 390 nM in the series with Plasmodium falciparum [10]. The selectivity ratio at 72 h in [7] came out at 79. In series [12], this compound gave a pKa at 50 µM of 9.5.
With `CCN(CC)CCCC(C)Nc1ccnc2cc(Cl)ccc12` (stereo not drawn) [CHLOROQUINE], in the series on Plasmodium falciparum [14], the inhibition at 60 µM was 100%. The Activity with Plasmodium falciparum [15] came to 85%; in the series with Plasmodium falciparum [16] it was 5%; in the series with Plasmodium falciparum [17] it was 8%; in the series with Plasmodium falciparum [18], 0%; in the series on Plasmodium falciparum [19] it was 12%; in the series on Plasmodium falciparum [20] it was 84%. Also, the Activity came out at 36% with Plasmodium falciparum [21] and 23% with Plasmodium falciparum [22]. The IC50 in series [3] was determined as 30 µM.

For orientation: IC50 means the concentration that gives 50% inhibition. The term pKa denotes the pH at which an ionisable group is half protonated. Lower therefore signals a stronger acid or weaker base. Broadly, the inhibition is the drop in the measured response relative to a control, in per cent.
